Experiment: Toxicity liver stage against HepG2, at 10uM
Format: cell-based
Parameters: test concentration 10 uM, cell line HepG2-A16-CD81EGFP
Conditions: human, HepG2-A16-CD81EGFP cells; read-out: INHIBITION
Method in brief: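 Uninfected HepG2-A16-CD81EGFP cells, 3 × 10^3 per well, 1536-well, plated on prespotted compound at 10 μM final, parasite-free screening media added to match infected plates; puromycin 10 μM positive, DMSO 0.5% negative; run in parallel with 48 h PbLuc assay at 37 °C, 5% CO2; viability by CellTiter-Glo luminescence, normalized to controls.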

Compound	cytotoxicity at 10 µM
CCC(C)(C)n1nnnc1C(c1cccs1)N1CCc2ccccc21 (stereo not drawn)	8.67%
CS(=O)(=O)N1CCC2(CCN(Cc3nccs3)CC2)CC1	8.28%
N#Cc1cccc(CN2C[C@@H](F)[C@@H](OCc3nc4cnccc4[nH]3)C2)c1	3.62%
Cc1ccc(NC(=O)c2ccc(=O)n(CC(=O)Nc3nccs3)n2)cc1	0.592%
CS(=O)(=O)N1CC(=O)N(CCCc2ccccc2)CC(O)C1 (stereo not drawn)	-7.99%
CCOC(=O)N1[C@@H](c2ccco2)[C@@H](C(=O)NC)C[C@]12CCCCNC2=O	-4.57%
COc1ccc(C(=O)N2CC(=O)N(CC3CC3)CC(O)C2)cc1 (stereo not drawn)	4.77%
CCOC(=O)N1CCC(OC)c2ccccc2N(CC(=O)NC)C(=O)C1 (stereo not drawn)	9.12%
CCOC(=O)COc1nc(CC(C)C)c2c(c1C#N)CCC2	-5.72%
Cc1occc(=O)c1OCc1noc(C(=O)NC(C)C)n1	4.6%
O=C(Cc1ccc(F)cc1)NCC1CCN(Cc2ccsc2)CC1	-7.15%
CC(O)(CCc1ccccc1)CNC(=O)c1cccs1 (stereo not drawn)	-1.44%
CCS(=O)(=O)N1CCC2(CC1)CC[C@@]1(C(=O)N(C)C)CN(C(C)=O)C[C@@H]21	6.43%
O=C(c1ccco1)N1CCO[C@@H]2CN(c3ncc(F)cn3)CC[C@@H]2C1	4.74%
COc1ccccc1C1SCC(=O)Nc2n[nH]cc21 (stereo not drawn)	-1.84%
Nc1no[n+]([O-])c1C(=O)NCc1cccnc1	5.93%
Cc1ccc(C(=O)N2CCC(c3noc(-c4cccnc4)n3)CC2)cn1	2.6%
Cc1ncsc1-c1cc(C(=O)NCCO)ccn1	-6.58%
CC(C)C(=O)N1CCC([C@@H]2C[C@H](C(F)F)n3ncnc3N2)CC1	6.21%
CN(C)C(=O)CN1CCCC1c1cccc(Cc2ccccc2F)n1 (stereo not drawn)	-6.94%
CCn1ccc(C(=O)N2CCOC(c3nc(-c4cccs4)no3)C2)n1 (stereo not drawn)	10.9%
CC(=O)N1CCC(c2ccnc(Nc3cncnc3)n2)C1 (stereo not drawn)	0.951%

Compound	cytotoxicity at 10 µM
O=C(Cc1ccc(-n2cnnn2)cc1)Nc1cnn(CC(F)F)c1	1.97%
CC(=O)Nc1nc(CNc2ccccc2CCC(F)(F)F)cs1	27.9%
COCCNC(=O)CN1CCN(c2nc3cc(C)ccc3o2)CC1	5.75%
CC1CCCCN1C(=O)CCn1cnc2sccc2c1=O (stereo not drawn)	3.63%
Cc1ccc(C(=O)NC(C)Cn2cccn2)c(=O)[nH]1 (stereo not drawn)	-2.16%
Cc1nnc(C(C)N2CCCN(Cc3noc(C4CC4)n3)CC2)o1 (stereo not drawn)	-21.2%
COC(=O)CCN(CC1CCCO1)C(=O)Cc1ccc(OC)c(OC)c1 (stereo not drawn)	4.08%
NC(=O)c1cc(C2CC2)nc2ccc(F)cc12	3.87%
O=C(O)c1ccc(OC2CCOCC2)cc1	-6.11%
CN(C(=O)c1ccc[nH]1)C1CCC(NC(=O)OC(C)(C)C)CC1 (stereo not drawn)	-11.9%
CSCCC(NC(=O)C1CC1)C(=O)N(C)Cc1ccsc1 (stereo not drawn)	-3.96%
CC(NC(=O)C1(NC(=O)c2ccc3[nH]ncc3c2)CCCC1)C1CC1 (stereo not drawn)	-2.03%
N#Cc1cccc(S(=O)(=O)NC(=O)CCOCC(F)(F)F)c1	12.4%
O=C1NC2(Nc3ncccc31)C(=O)Nc1c2ccc(Cl)c1F (stereo not drawn)	9.06%
Cc1csc(N2CCC(NCC3(O)CCc4ccccc43)CC2)n1 (stereo not drawn)	0.455%
CCS(=O)(=O)c1ccc(N2CCC(NC(=O)CCC(C)C)CC2)cc1	15.7%
CCNC(=O)N1CCCCC1CCO (stereo not drawn)	-4.27%
COCCN1C(=O)CC[C@@H]2[C@H]1CCN2S(=O)(=O)c1cccs1	-87.2%
N#Cc1ccc(C(=O)N2CCc3c(COCC4CC4)cncc3C2)cc1	-98.8%
Cc1cccc(CN2CCC3(CC2)COC(COCC2CC2)C3)n1 (stereo not drawn)	-108%
Cc1nc(-c2nc(C(=O)NC3CC3)c3ccccn23)cn1C(C)C	-103%
CO[C@@H]1CCN(C(=O)c2cnoc2C)[C@H]1Cc1ccccc1	-72.3%

Compound	cytotoxicity at 10 µM
CN1CCN(c2ncnc3c2CCN(C(=O)c2cccn2C)CC3)CC1	-71%
c1cnc(N2CCCC3(CCN(Cc4ccncc4)C3)C2)nc1 (stereo not drawn)	0.436%
CCOCC1CN(C(=O)C2=CCCC2)Cc2cnn(CC)c21 (stereo not drawn)	0.565%
CN1CC(=O)c2sc(NCCc3ccccc3)nc2C1	-11%
CNCC[C@H]1CC(C)(C)Oc2ccc(OCC3CC3)cc21	-9.44%
CN1CCCN(c2nccc(-c3c[nH]nc3-c3ccncc3)n2)CC1	-11%
COCc1nc(NC(C)c2c(C)n[nH]c2C)c2cnn(C)c2n1 (stereo not drawn)	-13.4%
CC(C)n1ccnc1CN1C(=O)OC[C@@H]1c1ccccc1	-8.48%
CC(C)c1nnc2sc(CC3CN(Cc4ccccc4)CCO3)nn12 (stereo not drawn)	-2.66%
Cc1ccc(OC2(C(=O)O)CCN(C(=O)c3ccoc3C)CC2)cn1	-1.56%
CCCn1cc(C(=O)NC(C)c2c(C)nn(CC)c2C)c(C)n1 (stereo not drawn)	5.31%
CCc1cn[nH]c1C1CCN(c2cc(C)c3cccc(OC)c3n2)CC1	19%
Cc1n[nH]c(C)c1CCNC(=O)Nc1ccc(S(C)(=O)=O)cc1	-5.01%
Cc1ccc(C(C(=O)NCCN2CCC(CO)CC2)N(C)C)cc1 (stereo not drawn)	-10.2%
Cc1c(C(=O)N2CCN(C)[C@@H]3CS(=O)(=O)C[C@@H]32)[nH]c2ccc(F)cc12	-9.2%
O=C(c1ccc[nH]1)N1CCc2cc(S(=O)(=O)N3CCOCC3)ccc2C1	-3.44%
Cc1cnc(C(=O)N2CCNCC2C(=O)NCc2ccncc2)cn1 (stereo not drawn)	0.89%
CCNC(=O)C1CN(Cc2c(-c3cc(C)on3)nn(C)c2Cl)CCO1 (stereo not drawn)	-4.37%
COCCN1CCCC(O)(CN2CCCN(c3ncccn3)CC2)C1=O (stereo not drawn)	-3.95%
Cn1ccc2ccc(C(=O)N3CCC[C@H]3C(=O)N3CCOCC3)cc21	-0.829%
CN(C)c1ncnc2c1CCN(S(=O)(=O)c1cccc(Cl)c1Cl)C2	10.4%
CCS(=O)(=O)N1CCCC(c2nccn2Cc2ccccn2)C1 (stereo not drawn)	-10.5%

Compound	cytotoxicity at 10 µM
COc1ccc(NC(=O)N2CCOCC(CN(C)C)C2)c(C)c1 (stereo not drawn)	0.124%
COCCN(Cc1nccs1)C(=O)c1cc(-c2ccc(C)o2)n[nH]1	6.23%
CCc1c(C)nn(CC(=O)NC(C)c2n[nH]c(C)n2)c1C (stereo not drawn)	-14.1%
Cc1cc(C)c2c(N3CCC(C(=O)N4CCCC4)CC3)ncnc2n1	-0.218%
O=C1Cc2cc(NC(=O)N3CCCN(Cc4cccs4)CC3)ccc2N1	0.929%
CCCNS(=O)(=O)Cc1ccc(Br)cc1	-4.81%
CCCc1nc(C(=O)N[C@H]2COC[C@@H]2N2CCN(C)CC2)cs1	-23.8%
CC(C)c1nnc2sc(CC3CCS(=O)(=O)C3)nn12 (stereo not drawn)	-6.48%
O=C(O)CCc1nc2nccc(-c3ccc(F)cc3)n2n1	-9.24%
CCn1cc(CN(C)S(=O)(=O)c2cnn(CC)c2C)c(C)n1	3.13%
Fc1cccc(CN2CCC(c3n[nH]c4ncccc34)CC2)c1F	-2.86%
O=C(NCCn1ccnc1)c1ccn(-c2ccc(F)cc2)n1	-1.03%
Cc1nn(C)c(C)c1CC(=O)N1CCc2nnc(N(C)C)cc2C1	-7.63%
CC(C)c1cc(NC(=O)CNC2CCCN(c3cccnn3)C2)on1 (stereo not drawn)	-1.79%
Cc1cc(C)c(C)c(OCCCNC(=O)NC(C)c2nncn2C)c1 (stereo not drawn)	-12.3%
O=c1[nH]c(CN(Cc2ccco2)C2CCCC2)nc2ccccc12	11.6%
Cc1nc(C2CCCN2CC(=O)NCCc2ccsc2)no1 (stereo not drawn)	-9.34%
COc1c(CNCc2cccc(Cn3ccnc3)c2)c(C)nn1C	5.61%
CC(Nc1cccc(CN2CCOC2=O)c1)C(=O)Nc1ccccc1F (stereo not drawn)	-5.25%
Cc1cnc(CN(C)C2CCN(CC(=O)N(C)c3nccs3)C2)o1 (stereo not drawn)	-4.1%
CC(NC(=O)N1CCC(n2cncn2)CC1)c1ccc(F)cc1F (stereo not drawn)	-9.88%
CCc1nc2n(n1)CC(NCC(=O)Nc1nccs1)CC2 (stereo not drawn)	-7.13%

Compound	cytotoxicity at 10 µM
Cc1ccccc1CC(=O)N(C)C1CCN(c2ccccn2)CC1	-2.74%
CCCc1noc(CN2CCCC2c2c(C)nn(C)c2OC)n1 (stereo not drawn)	9.94%
Cc1cnn(C2CCCN(C(=O)c3cccc(Cn4ccnc4)c3)C2)c1 (stereo not drawn)	-1.03%
CC(C)c1nnc2n1CCN(C(=O)c1ccc(-n3cnnc3)cc1)C2	-11.5%
CCCC(=O)N(CCCN1CCOCC1)c1nc2c(C)ccc(Cl)c2s1	-10.2%
c1cnc(NC2COC3(CCN(Cc4nccs4)CC3)C2)cn1 (stereo not drawn)	-79.9%
CC1c2ncc(Cn3cccn3)n2CCN1S(C)(=O)=O (stereo not drawn)	-99.2%
O=C(CC1CC1)N1CCn2cc(Cn3cccn3)nc2C1	-78.5%
CN(C)C[C@H]1OC[C@@H]2CCN(S(=O)(=O)c3ccc(F)cc3)C[C@@H]21	-85.7%
O=C(NC1CC1)N1CCC2(CC1)CC(N1CCOCC1)c1ccccc12 (stereo not drawn)	-109%
COc1ccc(CN2CCC3(CC(=O)N(c4cncnc4)C3)C2)cc1 (stereo not drawn)	4.53%
Cc1ccc(CN2CCOC3(COCCN(CCN(C)C)C3)C2)o1 (stereo not drawn)	-1.65%
CCc1ccc(CN2CC[C@@H]3CN(S(C)(=O)=O)CCO[C@@H]3C2)o1	-0.461%
Cc1ccc2c(n1)N(CCN(C)C)CCN(Cc1c(C)noc1C)C2	5.74%
O=C(N1CCCC1)N1Cc2nccn2CC(CN2CCCC2)C1 (stereo not drawn)	1.52%
CNC(=O)CN1CCO[C@H]2CN(CC3CC3)C[C@H]21	6.25%
c1cnc(N2CCO[C@H]3CN(Cc4ccsc4)C[C@H]32)nc1	-82%
CN(C)CC1[C@H]2CN(C(=O)c3cc(=O)[nH]c4ccc(F)cc34)C[C@@H]12 (stereo partly drawn)	-6.68%
COC1[C@@H]2CC[C@H]1CN(c1nc(C)nc3ccsc13)C2 (stereo partly drawn)	18%
N#Cc1ccccc1CN1C[C@H]2CC[C@@H](C1)N(CC1CCC1)C2=O	0.258%

From ChEMBL document CHEMBL4513216, “Probing the Open Global Health Chemical Diversity Library for Multistage-Active Starting Points for Next-Generation Antimalarials” (ACS Infect Dis, 2020)
